Holding throughout (assay type): cell-based
Data set [1] addresses Nuclear receptor subfamily 4 group A member 2 (Homo sapiens) (UniProt P43354). Put plainly: Modulation of full length human Nurr1 expressed in HEK293T cells co-transfected with RXRalpha and luciferase reporter plasmid harboring NurRE response element assessed as decrease in luciferase activity at 12.5 to 50 uM incubated for 18 hrs by luciferase reporter gene assay. As to conditions: filed as modulator, dose 12.5-50 µM. Summed up: (§1)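 Full-length Nurr1 plasmid, alone (2 μg) or 1 μg plus full-length RXRα (1 μg), cotransfected with 3xNBRE- or 3xNurRE-luciferase reporter (6 μg) using Lipofectamine 2000, 18 h. Cells replated at 10,000/well for 4 h. Four ligand concentrations, or vehicle (water, ethanol or DMSO), added in quadruplicate for 18 h. Luciferase read. Fold change vs vehicle, mean ± s.e.m., one-way ANOVA vs vehicle.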
A general note: In a reporter assay the amount or activity of a reporter protein is the signal.

For data set [2] the target is unchanged. Put plainly: Modulation of full length human Nurr1 expressed in SKNBE(2) cells co-transfected with luciferase reporter plasmid harboring NurRE response element assessed as decrease in luciferase activity at 12.5 to 50 uM incubated for 18 hrs by luciferase reporter gene assay. As to conditions: SKNBE2, filed as modulator, dose 12.5-50 µM.
The target is the same in data set [3]. Put plainly: Modulation of full length human Nurr1 expressed in SKNBE(2) cells co-transfected with RXRalpha and luciferase reporter plasmid harboring NBRE response element assessed as increase in luciferase activity at 12.5 to 50 uM incubated for 18 hrs by luciferase reporter gene assay. As to conditions: SKNBE2, filed as modulator, dose 12.5-50 µM. In outline: (§2)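 SK-N-BE(2)-C cells were kept in 1:1 EMEM/F12 with 10% FBS at 37°C and 5% CO2. They were cotransfected with full-length Nurr1 (1 μg), full-length RXRα (1 μg) and 3xNBRE- or 3xNurRE-luc reporter (6 μg) for 18 h, replated at 10,000 cells/well for 4 h, and then treated with ligand or vehicle in quadruplicate for 18 h. The readout was luciferase luminescence as fold over vehicle, reported as mean ± s.e.m. (n=4) from 2 independent experiments, one-way ANOVA.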

Data set [4] has the same target. Put plainly: Modulation of full length human Nurr1 expressed in HEK293T cells co-transfected with RXRalpha and luciferase reporter plasmid harboring NBRE response element assessed as increase in luciferase activity at 12.5 to 50 uM incubated for 18 hrs by luciferase reporter gene assay. The conditions noted are these: filed as modulator, dose 12.5-50 µM. Summed up: as §1

For data set [5] the target is unchanged. Put plainly: Modulation of full length human Nurr1 expressed in SKNBE(2) cells co-transfected with RXRalpha and luciferase reporter plasmid harboring NurRE response element assessed as decrease in luciferase activity at 12.5 to 50 uM incubated for 18 hrs by luciferase reporter gene assay. The conditions noted are these: SKNBE2, filed as modulator, dose 12.5-50 µM. Summed up:
as §2

The subject of another data set is HEK293T. Put plainly: Modulation of Gal4-fused VP16 expressed in HEK293T cells co-transfected with UAS repoter gene assessed as decrease in luciferase activity at 12.5 to 50 uM incubated for 18 hrs by luciferase reporter gene assay. As to conditions: Human alphaherpesvirus 2, filed as modulator, dose 12.5-50 µM. In outline:
(§3)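 Cells in 10-cm dishes were transfected with Gal4-VP16 expression plasmid (2 μg) plus 5xUAS-luciferase reporter (2 μg) for 18 h. They were replated at 10,000 cells/well for 4 h, then given ligand or vehicle (water, ethanol or DMSO) in quadruplicate for 18 h. Luciferase was read with Britelite Plus. Fold change is versus vehicle-treated cells, with one-way ANOVA versus vehicle.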

For data set [6], the target named is Nuclear receptor subfamily 4 group A member 2 (Homo sapiens) (UniProt P43354). Put plainly: Modulation of full length human Nurr1 expressed in HEK293T cells co-transfected with RXRalpha and luciferase reporter plasmid harboring NBRE response element assessed as decrease in luciferase activity at 12.5 to 50 uM incubated for 18 hrs by luciferase reporter gene assay. As to conditions: filed as modulator, dose 12.5-50 µM. Summed up: as §1

For data set [7] the target is unchanged. Description: Modulation of full length human Nurr1 expressed in PC12 cells co-transfected with RXRalpha and luciferase reporter plasmid harboring NurRE response element at 12.5 to 50 uM incubated for 18 hrs by luciferase reporter gene assay. As to conditions: PC-12, dose 12.5-50 µM. In outline:
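PC12 cells were grown at 37°C and 5% CO2 in […] medium with 15% horse serum and 2.5% FBS. They were transfected with full-length Nurr1 (1 μg) plus full-length RXRα (1 μg) and 3xNBRE- or 3xNurRE-luciferase reporter (6 μg) for 18 h, then replated at 10,000 cells/well for 4 h. Ligand or vehicle (water, ethanol or DMSO) was added in quadruplicate for 18 h. Luminescence was read as fold change over vehicle. Results are mean ± s.e.m., n=4, from 2 independent experiments, analysed by one-way ANOVA against vehicle.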

Data set [8] has the same target. Description: Modulation of full length human Nurr1 expressed in SKNBE(2) cells co-transfected with RXRalpha and luciferase reporter plasmid harboring NBRE response element assessed as decrease in luciferase activity at 12.5 to 50 uM incubated for 18 hrs by luciferase reporter gene assay. As to conditions: SKNBE2, filed as modulator, dose 12.5-50 µM. Summed up: as §2

Data set [9] deals with PC-12. Put plainly: Modulation of Gal4-fused VP16 expressed in PC12 cells co-transfected with UAS repoter gene assessed as decrease in luciferase activity at 12.5 to 50 uM incubated for 18 hrs by luciferase reporter gene assay. The conditions noted are these: Human alphaherpesvirus 2, filed as modulator, dose 12.5-50 µM. Summed up:
as §3

The test system of a further data set is SKNBE2. Put plainly: Modulation of Gal4-fused VP16 expressed in SKNBE(2) cells co-transfected with UAS repoter gene assessed as decrease in luciferase activity at 12.5 to 50 uM incubated for 18 hrs by luciferase reporter gene assay. The conditions noted are these: Human alphaherpesvirus 2, filed as modulator, dose 12.5-50 µM. Summed up: as §3
Data set [10] addresses Nuclear receptor subfamily 4 group A member 2 (Homo sapiens) (UniProt P43354). Put plainly: Modulation of full length human Nurr1 expressed in PC12 cells co-transfected with luciferase reporter plasmid harboring NBRE response element at 12.5 to 50 uM incubated for 18 hrs by luciferase reporter gene assay. The conditions noted are these: PC-12, dose 12.5-50 µM. Summed up:
(§4)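 Here PC12 cells (FK-12 medium, 15% horse serum, 2.5% FBS, 37°C, 5% CO2) received full-length Nurr1 (2 μg) without RXRα, plus 3xNBRE- or 3xNurRE-luciferase reporter (6 μg), for 18 h. Cells were replated at 10,000/well for 4 h, then treated with ligand or vehicle in quadruplicate for 18 h. Luciferase luminescence was normalized to vehicle-treated cells. Results are mean ± s.e.m. (n=4) from 2 independent experiments, with one-way ANOVA against vehicle.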

Data set [11] has the same target. Description: Modulation of full length human Nurr1 expressed in HEK293T cells co-transfected with luciferase reporter plasmid harboring NurRE response element assessed as decrease in luciferase activity at 12.5 to 50 uM incubated for 18 hrs by luciferase reporter gene assay. The conditions noted are these: filed as modulator, dose 12.5-50 µM. Summed up:
as §1

A further data set concerns HEK-293T. Put plainly: Cytotoxicity in human HEK293T cells assessed as reduction in cell viability at 12.5 to 50 uM incubated for 18 hrs by Cell Titer-Glo assay. As to conditions: dose 12.5-50 µM. In outline:
(§5)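 Cells seeded at 1.5 million per 10-cm dish. Next day they were replated at 10,000 cells/well and rested 4 h. Ligand or vehicle (water, ethanol or DMSO, by ligand) was added in dose-response format in quadruplicate. After 18 h, viability was read by CellTiter-Glo luminescence. Data are mean ± s.e.m., generally representative of 2 independent experiments. One-way ANOVA versus vehicle.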
(In general: ATP-based viability assays read luminescence as a measure of living cells.)

The target in data set [12] is Nuclear receptor subfamily 4 group A member 2 (Homo sapiens) (UniProt P43354). Put plainly: Modulation of full length human Nurr1 expressed in PC12 cells co-transfected with luciferase reporter plasmid harboring NurRE response element at 12.5 to 50 uM incubated for 18 hrs by luciferase reporter gene assay. As to conditions: PC-12, dose 12.5-50 µM. Summed up: as §4

The test system of another data set is SK-N-BE(2). Put plainly: Cytotoxicity in human SKNBE2 cells assessed as reduction in cell viability at 12.5 to 50 uM incubated for 18 hrs by Cell Titer-Glo assay. The conditions noted are these: dose 12.5-50 µM. Summed up:
as §5

The target of data set [13] is Nuclear receptor subfamily 4 group A member 2 (Homo sapiens) (UniProt P43354). Put plainly: Modulation of full length human Nurr1 expressed in SKNBE(2) cells co-transfected with luciferase reporter plasmid harboring NBRE response element assessed as decrease in luciferase activity at 12.5 to 50 uM incubated for 18 hrs by luciferase reporter gene assay. The conditions noted are these: SKNBE2, filed as modulator, dose 12.5-50 µM. Summed up:
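Transfection of SK-N-BE(2)-C cells (1:1 EMEM/F12, 10% FBS, 37°C, 5% CO2) used full-length Nurr1 alone (2 μg, no RXRα) with 3xNBRE- or 3xNurRE-luciferase reporter (6 μg) for 18 h. Cells were replated at 10,000/well for 4 h, then exposed to ligand or vehicle in quadruplicate for 18 h. Luminescence was expressed as fold over vehicle, as mean ± s.e.m. (n=4) from 2 independent experiments, one-way ANOVA against vehicle.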

Data set [14] has as its system PC-12. Description: Cytotoxicity in rat PC-12 cells assessed as reduction in cell viability at 12.5 to 50 uM incubated for 18 hrs by Cell Titer-Glo assay. The conditions noted are these: pc-12, 18 h, dose 12.5-50 µM. In outline: as §5
Data set [15] addresses Nuclear receptor subfamily 4 group A member 2 (Homo sapiens) (UniProt P43354). Description: Modulation of full length human Nurr1 expressed in HEK293T cells co-transfected with luciferase reporter plasmid harboring NBRE response element assessed as decrease in luciferase activity at 12.5 to 50 uM incubated for 18 hrs by luciferase reporter gene assay. As to conditions: filed as modulator, dose 12.5-50 µM. In outline:
as §1

Structures are written as SMILES. Active and inactive are the calls of the source. The rule behind the calls is not given here.

Nuclear receptor subfamily 4 group A member 2 (Homo sapiens), sequence (P43354 whole entry): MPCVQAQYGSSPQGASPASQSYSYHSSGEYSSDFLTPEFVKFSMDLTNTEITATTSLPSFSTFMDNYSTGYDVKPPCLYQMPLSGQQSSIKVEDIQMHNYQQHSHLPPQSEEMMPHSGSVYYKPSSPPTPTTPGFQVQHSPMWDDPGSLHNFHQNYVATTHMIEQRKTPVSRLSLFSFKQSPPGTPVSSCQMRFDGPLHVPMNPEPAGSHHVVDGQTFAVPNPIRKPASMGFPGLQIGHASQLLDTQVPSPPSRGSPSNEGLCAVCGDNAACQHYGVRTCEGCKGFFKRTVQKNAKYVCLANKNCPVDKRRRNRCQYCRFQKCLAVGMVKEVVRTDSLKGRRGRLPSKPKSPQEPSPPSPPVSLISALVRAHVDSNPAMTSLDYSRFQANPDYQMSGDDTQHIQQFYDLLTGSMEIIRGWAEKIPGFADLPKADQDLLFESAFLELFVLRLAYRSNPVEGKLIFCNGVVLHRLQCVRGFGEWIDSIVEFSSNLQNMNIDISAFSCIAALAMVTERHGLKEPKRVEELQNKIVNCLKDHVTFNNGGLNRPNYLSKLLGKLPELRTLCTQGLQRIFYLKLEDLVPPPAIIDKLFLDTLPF

For the compound `Clc1ccc(C(c2c[nH]c3ccccc23)c2c[nH]c3ccccc23)cc1`, the result (in data set [1]; in data set [2]; in data set [3]; in [4]; in data set [5]; in the data set on HEK293T) was Active. Besides, the outcome (in data set [6]; in data set [8]; with PC-12 [9]; with SKNBE2; in data set [11]; in data set [13]) was Active. Besides, the outcome in data set [15] was Active. In addition, the result in [7], in [10] and in data set [12] was inactive. Also, the Activity result in the data set on HEK-293T, with SK-N-BE(2) and with PC-12 [14] was “Toxic” in each case.

Values taken from ChEMBL document CHEMBL5030505, “Assessment of NR4A Ligands That Directly Bind and Modulate the Orphan Nuclear Receptor Nurr1” (J Med Chem, 2020).
